Laboratory results taken from ChEMBL document CHEMBL3046321, “Preparation of achiral and chiral (E)-enaminopyran-2,4-diones and their phytotoxic activity” (2009).

How the values were obtained:
Ipomoea grandifolia [1] = test: Phytotoxicity against Ipomoea grandifolia seeds assessed as inhibition of root biomass development at […] measured at 21 days after seed sowing by green house trials
Cucumis sativus [2] = test: Phytotoxic activity against Cucumis sativus (cucumber)seeds assessed as inhibition of radicle growth at 10^-4 mol/l at 25 degC after 72 hr by filter-paper based radicle elongation assay; assay type: functional
How it was run: (§1)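 Test compounds suspended and sonicated 5 min. Aliquots of 4 mL wetted two sheets of filter paper in glass Petri dishes, with 20 seeds per dish. Tested at 10⁻⁴ and 10⁻³ mol L⁻¹. Incubated 72 h at 25 °C under fluorescent light. Radicle length measured and germination recorded (radicle ≥1 mm). Completely randomized design, five replications. Results as % radicle growth inhibition vs untreated controls; Tukey's test, P 0.05.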

Ipomoea grandifolia [3] = test: Phytotoxicity against Ipomoea grandifolia seeds assessed as inhibition of aerial parts development at 5x10'-5 mol/kg measured at 21 days after seed sowing by green house trials; assay type: functional
Urochloa decumbens [4] = test: Phytotoxicity against Urochloa decumbens seeds assessed as inhibition of aerial parts development at 5x10'-5 mol/kg measured at 21 days after seed sowing by green house trials; assay type: functional
Ipomoea grandifolia [5] = test: Phytotoxicity against Ipomoea grandifolia pre-germinated seeds assessed as inhibition of root biomass development at 5x10'-4 mol/l at 28 degC after 24 to 48 hr by sand based radicle elongation assay; assay type: functional
Sorghum bicolor [6] = test: Phytotoxic activity against Sorghum bicolor seeds assessed as inhibition of radicle growth at 10^-3 mol/l at 25 degC after 72 hr by filter-paper based radicle elongation assay; assay type: functional
How it was run: as §1

Urochloa decumbens [7] = test: Stimulation of aerial parts development in Urochloa decumbens pregerminated seeds at 5x10'-4 mol/l at 28 degC after 24 to 48 hr by sand based radicle elongation assay; assay type: functional
Sorghum bicolor [8] = test: Phytotoxic activity against Sorghum bicolor seeds assessed as inhibition of radicle growth at 10^-4 mol/l at 25 degC after 72 hr by filter-paper based radicle elongation assay; assay type: functional
How it was run: as §1

Ipomoea grandifolia [9] = test: Phytotoxicity against Ipomoea grandifolia pre-germinated seeds assessed as inhibition of aerial parts development at 5x10'-4 mol/l at 28 degC after 24 to 48 hr by sand based radicle elongation assay; assay type: functional
Cucumis sativus [10] = test: Phytotoxic activity against Cucumis sativus (cucumber)seeds assessed as inhibition of radicle growth at 10^-3 mol/l at 25 degC after 72 hr by filter-paper based radicle elongation assay; assay type: functional
How it was run: as §1

Urochloa decumbens [11] = test: Stimulation of root biomass development in Urochloa decumbens pregerminated seeds at 5x10'-4 mol/l at 28 degC after 24 to 48 hr by sand based radicle elongation assay; assay type: functional
Urochloa decumbens [12] = test: Phytotoxicity against Urochloa decumbens seeds assessed as inhibition of root biomass development at 5x10'-5 mol/kg measured at 21 days after seed sowing by green house trials; assay type: functional
Urochloa decumbens [13] = test: Phytotoxicity against Urochloa decumbens pregerminated seeds assessed as inhibition of root biomass development at 5x10'-4 mol/l at 28 degC after 24 to 48 hr by sand based radicle elongation assay; assay type: functional
Urochloa decumbens [14] = test: Phytotoxicity against Urochloa decumbens pregerminated seeds assessed as inhibition of aerial parts development at 5x10'-4 mol/l at 28 degC after 24 to 48 hr by sand based radicle elongation assay; assay type: functional

COC(=O)[C@@H](N/C(C)=C1\C(=O)C=C(C)OC1=O)C(C)C
inhibition (INH) (Ipomoea grandifolia [1]): 65.3% | inhibition at 100 µM (Cucumis sativus [2]): -6.4% | inhibition (INH) (Ipomoea grandifolia [3]): 67.7% | inhibition (INH) (Urochloa decumbens [4]): -47.4% | inhibition at 500 µM (Ipomoea grandifolia [5]): 65% | inhibition at 1000 µM (Sorghum bicolor [6]): 70.5% | Activity (Urochloa decumbens [7]): 46% | inhibition at 100 µM (Sorghum bicolor [8]): 17.2% | inhibition at 500 µM (Ipomoea grandifolia [9]): 68% | inhibition at 1000 µM (Cucumis sativus [10]): 80.8% | Activity (Urochloa decumbens [11]): 46% | inhibition (INH) (Urochloa decumbens [12]): -45.7%

COC(=O)[C@H](C)N/C(C)=C1\C(=O)C=C(C)OC1=O
inhibition (INH) (Ipomoea grandifolia [1]): 61.7% | inhibition at 100 µM (Cucumis sativus [2]): -0.3% | inhibition (INH) (Ipomoea grandifolia [3]): 56.9% | inhibition (INH) (Urochloa decumbens [4]): 33.3% | inhibition at 500 µM (Ipomoea grandifolia [5]): 62% | inhibition at 500 µM (Urochloa decumbens [13]): 46% | inhibition at 1000 µM (Sorghum bicolor [6]): 71.7% | inhibition at 500 µM (Urochloa decumbens [14]): 33% | inhibition at 100 µM (Sorghum bicolor [8]): 21.6% | inhibition at 500 µM (Ipomoea grandifolia [9]): 57% | inhibition at 1000 µM (Cucumis sativus [10]): 76.3% | inhibition (INH) (Urochloa decumbens [12]): 43.4%

COC(=O)[C@H](Cc1ccccc1)N/C(C)=C1\C(=O)C=C(C)OC1=O
inhibition at 100 µM (Cucumis sativus [2]): 2.1% | inhibition at 1000 µM (Sorghum bicolor [6]): 24.4% | inhibition at 100 µM (Sorghum bicolor [8]): -10.8% | inhibition at 1000 µM (Cucumis sativus [10]): 63.1%

CC1=CC(=O)/C(=C(/C)NNc2ccc([N+](=O)[O-])cc2[N+](=O)[O-])C(=O)O1
inhibition at 100 µM (Cucumis sativus [2]): 23.4% | inhibition at 1000 µM (Sorghum bicolor [6]): 75.8% | inhibition at 100 µM (Sorghum bicolor [8]): 8.3% | inhibition at 1000 µM (Cucumis sativus [10]): 77.6%

CCCCN/C(C)=C1\C(=O)C=C(C)OC1=O
inhibition at 100 µM (Cucumis sativus [2]): -10.4% | inhibition at 1000 µM (Sorghum bicolor [6]): 79.7% | inhibition at 100 µM (Sorghum bicolor [8]): 48.3% | inhibition at 1000 µM (Cucumis sativus [10]): 44%

CC1=CC(=O)/C(=C(/C)NNc2ccccc2)C(=O)O1
inhibition at 100 µM (Cucumis sativus [2]): 29.5% | inhibition at 1000 µM (Sorghum bicolor [6]): 27.2% | inhibition at 100 µM (Sorghum bicolor [8]): -26.5% | inhibition at 1000 µM (Cucumis sativus [10]): 19.2%

COc1ccc(N/C(C)=C2\C(=O)C=C(C)OC2=O)cc1
inhibition at 100 µM (Cucumis sativus [2]): 1.4% | inhibition at 1000 µM (Sorghum bicolor [6]): 48.2% | inhibition at 100 µM (Sorghum bicolor [8]): 28.4% | inhibition at 1000 µM (Cucumis sativus [10]): 33.4%

COC(=O)CN/C(C)=C1\C(=O)C=C(C)OC1=O
inhibition (INH) (Ipomoea grandifolia [1]): 34.3% | inhibition at 100 µM (Cucumis sativus [2]): -15.3% | inhibition (INH) (Ipomoea grandifolia [3]): 41.7% | inhibition (INH) (Urochloa decumbens [4]): 33.3% | inhibition at 500 µM (Ipomoea grandifolia [5]): 34% | inhibition at 500 µM (Urochloa decumbens [13]): 44% | inhibition at 1000 µM (Sorghum bicolor [6]): 59.3% | inhibition at 500 µM (Urochloa decumbens [14]): 33% | inhibition at 100 µM (Sorghum bicolor [8]): 7% | inhibition at 500 µM (Ipomoea grandifolia [9]): 42% | inhibition at 1000 µM (Cucumis sativus [10]): 69.1% | inhibition (INH) (Urochloa decumbens [12]): 43.3%

CC1=CC(=O)/C(=C(/C)Nc2cc(Cl)c([N+](=O)[O-])cc2O)C(=O)O1
inhibition (INH) (Ipomoea grandifolia [1]): 32% | inhibition at 100 µM (Cucumis sativus [2]): 21.8% | inhibition (INH) (Ipomoea grandifolia [3]): 43.7% | inhibition (INH) (Urochloa decumbens [4]): -20.3% | inhibition at 1000 µM (Sorghum bicolor [6]): 64.4% | Activity (Urochloa decumbens [7]): 20% | inhibition at 100 µM (Sorghum bicolor [8]): 4.3% | inhibition at 1000 µM (Cucumis sativus [10]): 81.4% | Activity (Urochloa decumbens [11]): 24% | inhibition (INH) (Urochloa decumbens [12]): -24%

CC1=CC(=O)/C(=C(/C)Nc2cc([N+](=O)[O-])ccc2O)C(=O)O1
inhibition (INH) (Ipomoea grandifolia [1]): 79.9% | inhibition at 100 µM (Cucumis sativus [2]): -12.4% | inhibition (INH) (Ipomoea grandifolia [3]): 78.9% | inhibition (INH) (Urochloa decumbens [4]): 15% | inhibition at 500 µM (Ipomoea grandifolia [5]): 81% | inhibition at 500 µM (Urochloa decumbens [13]): 15% | inhibition at 1000 µM (Sorghum bicolor [6]): 55.6% | inhibition at 500 µM (Urochloa decumbens [14]): 15% | inhibition at 100 µM (Sorghum bicolor [8]): 3.9% | inhibition at 500 µM (Ipomoea grandifolia [9]): 76% | inhibition at 1000 µM (Cucumis sativus [10]): 58.1% | inhibition (INH) (Urochloa decumbens [12]): 15.3%

CC1=CC(=O)/C(=C(/C)Nc2ccccc2Cl)C(=O)O1
inhibition at 100 µM (Cucumis sativus [2]): 54.5% | inhibition at 1000 µM (Sorghum bicolor [6]): 85.2% | inhibition at 100 µM (Sorghum bicolor [8]): 32.9% | inhibition at 1000 µM (Cucumis sativus [10]): 88.3%

CC1=CC(=O)/C(=C(/C)Nc2ccccc2O)C(=O)O1
inhibition at 100 µM (Cucumis sativus [2]): 7.8% | inhibition at 1000 µM (Sorghum bicolor [6]): 73.7% | inhibition at 100 µM (Sorghum bicolor [8]): 39.9% | inhibition at 1000 µM (Cucumis sativus [10]): 69.3%

CC1=CC(=O)/C(=C(/C)Nc2ccccc2)C(=O)O1
inhibition at 100 µM (Cucumis sativus [2]): -10.4% | inhibition at 1000 µM (Sorghum bicolor [6]): 62% | inhibition at 100 µM (Sorghum bicolor [8]): 7.2% | inhibition at 1000 µM (Cucumis sativus [10]): 81.1%

CCCN/C(C)=C1\C(=O)C=C(C)OC1=O
inhibition at 100 µM (Cucumis sativus [2]): -15.7% | inhibition at 1000 µM (Sorghum bicolor [6]): 75.4% | inhibition at 100 µM (Sorghum bicolor [8]): 19.9% | inhibition at 1000 µM (Cucumis sativus [10]): 46.2%

CC[C@H](C)N/C(C)=C1\C(=O)C=C(C)OC1=O
inhibition (INH) (Ipomoea grandifolia [1]): 83% | inhibition at 100 µM (Cucumis sativus [2]): 15% | inhibition (INH) (Ipomoea grandifolia [3]): 84.4% | inhibition (INH) (Urochloa decumbens [4]): 70.8% | inhibition at 500 µM (Ipomoea grandifolia [5]): 81% | inhibition at 500 µM (Urochloa decumbens [13]): 66% | inhibition at 1000 µM (Sorghum bicolor [6]): 79.3% | inhibition at 500 µM (Urochloa decumbens [14]): 71% | inhibition at 100 µM (Sorghum bicolor [8]): 46.2% | inhibition at 500 µM (Ipomoea grandifolia [9]): 84% | inhibition at 1000 µM (Cucumis sativus [10]): 87.5% | inhibition (INH) (Urochloa decumbens [12]): 65.5%

CC1=CC(=O)/C(=C(/C)NCc2ccccc2)C(=O)O1
inhibition (INH) (Ipomoea grandifolia [1]): 79.6% | inhibition at 100 µM (Cucumis sativus [2]): 20.1% | inhibition (INH) (Ipomoea grandifolia [3]): 85.9% | inhibition (INH) (Urochloa decumbens [4]): 22.8% | inhibition at 500 µM (Ipomoea grandifolia [5]): 81% | inhibition at 1000 µM (Sorghum bicolor [6]): 70.8% | inhibition at 100 µM (Sorghum bicolor [8]): 45% | inhibition at 500 µM (Ipomoea grandifolia [9]): 84% | inhibition at 1000 µM (Cucumis sativus [10]): 65.5% | inhibition (INH) (Urochloa decumbens [12]): 39.3%

CC(=O)C1C(=O)C=C(C)OC1=O (stereo not drawn) [DEHYDROACETIC ACID]
inhibition (INH) (Ipomoea grandifolia [1]): 40.7% | inhibition at 100 µM (Cucumis sativus [2]): 36.7% | inhibition (INH) (Ipomoea grandifolia [3]): 7.6% | inhibition (INH) (Urochloa decumbens [4]): -41.2% | inhibition at 500 µM (Urochloa decumbens [13]): 41% | inhibition at 1000 µM (Sorghum bicolor [6]): 82.7% | inhibition at 500 µM (Urochloa decumbens [14]): 8% | Activity (Urochloa decumbens [7]): 41% | inhibition at 100 µM (Sorghum bicolor [8]): 34.6% | inhibition at 1000 µM (Cucumis sativus [10]): 87.6% | Activity (Urochloa decumbens [11]): 68% | inhibition (INH) (Urochloa decumbens [12]): -67.7%
